Beta apoptosis = beta cell apoptosis inhibition. AID 435005. INS-1E cytokine-induced death, ATP luminescence, 48 h; percent of positive-control rescue, neutral wells zero. 0.8% of 300,000 active. protection from apoptosis, % (test concentration not listed);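 active = Every replicate reaches about 75%, or at least half do and their mean reaches it too, limit read from the data; inconclusive = At least half of replicates reach the limit but their mean does not; inactive = Under half of replicates reach the limit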;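 note: higher means more ATP so stronger rescue from cytokine killing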
WT yeast gro inh = growth inhibition of WT yeast, mitochondrial fusion screen. 2.1% of 190,000 active. inhibition, % at 10 µM. mitochondrial fusion phenotypic screen, WT strain; in the data active = inhibition above about 58%; tested in S. cerevisiae
CSC inhib = blocks cancer stem cells; cancer stem cell-like cells viability, luminescence; inhibition, % at 7.5 µM; 1.1% of 300,000 active; in the data active = inhibition above about 75%; inconclusive = no clear call, values can overlap the other calls; tested in HMLE shEcad cells
T cruzi inh = T. cruzi replication inhibition; 1.4% of 300,000 active; inhibition, % (no concentration beside the values); T. cruzi beta-gal in NIH3T3, luminescence, 90 h;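 active = mean inhibition across valid replicates above about 55%, limit read from the data; inconclusive = mean below that limit but half or more replicates reach it; inactive = mean below it, under half of replicates reach it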;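 note: signal also drops with host cell toxicity which is not excluded here; higher percent means less beta-gal luminescence so fewer parasites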
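System: mouse NIH/3T3 fibroblasts infected with β-gal-expressing T. cruzi Tulahuen C4 / Input: NIH/3T3 cells, 5,000 per well / Buffer or medium: Low-serum DMEM with 2% FBS / Probe or stimulus: 5000 reporter trypomastigotes per well / Schedule: ≥90 h infection period, 3 h prior cell attachment / Measured by: GalScreen luminescence, 60 min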
Efflux pump inh = blocks antifungal efflux pumps in multiplex yeast assay; S. cerevisiae Candida pump triplex, Nile Red efflux; inhibition, % at 10 µM; 0.44% of 330,000 active;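 active = plate passing quality check with inhibition over a set limit, or well fluorescence over plate mean plus 4 SD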;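 note: Nile Red retained in pooled yeast measured as flow cytometry median fluorescence; higher means more Nile Red kept so more efflux inhibition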
SUMO Mot1 rescue = inhibitors of SUMOylation pathway: yeast Mot1-301 growth rescue. S. cerevisiae Mot1-301 growth rescue, ATP luminescence, 38.5C; percent above DMSO median, 100 means doubled. growth rescue, % at 18.8 µM. 1% of 320,000 active;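 active = every valid replicate shows activation above 250% relative to neutral control wells; inactive = the rest, any valid replicate at or below 250%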
Numbers stand for hits; – = inactive; ? = inconclusive; · = no result given. Only some compounds are listed: those with a hit (about 4.8% of all), similar ones and a draw of the others.

SMILES	Beta apoptosis	WT yeast gro inh	CSC inhib	T cruzi inh	Efflux pump inh	SUMO Mot1 rescue
Fc1ccccc1Cc1noc(CN2CCN(Cc3ccc4c(c3)OCO4)CC2)n1	–	–	–	60	–	–
CC1=NN(c2ccc(C)c(C)c2)C(=O)/C1=C\C=C\c1ccc([N+](=O)[O-])o1	84	–	–	–	–	–
CCCCCn1c(N2CCN(c3cccc(Cl)c3)CC2)nc2c1c(=O)[nH]c(=O)n2C	–	–	–	–	–	–
O=C(CSC1=NS(=O)(=O)c2ccccc2N1)NCCc1ccccc1	·	·	–	–	–	–
O=C(c1ccccc1)c1nn(-c2ccc(Cl)cc2)c(=O)cc1C(F)(F)F	–	–	108	–	–	–
CNC(=S)Nc1ccc(C23CC4CC(CC(C4)C2)C3)cc1	–	68	–	–	–	–
Cc1ccc(C(=O)O)cc1NS(=O)(=O)c1ccc2ccccc2c1	–	·	–	–	–	–
COc1ccc2oc(C(=O)Nc3ccc(S(=O)(=O)N(C)C4CCN(C)CC4)cc3)c(C)c2c1	–	·	–	60	–	–
Cc1cc(OCc2cccc(Cl)c2)c(C)cc1CN1CCOCC1	–	70	–	–	–	–
CC1CCN(c2nc3c(c(=O)[nH]c(=O)n3C)n2Cc2ccccc2Cl)CC1	·	–	·	–	–	·
N#CC1(NC(=O)CSc2nnc(Nc3ccccc3F)s2)CCCC1	–	·	–	·	–	–
N#Cc1c(N(CCO)CCO)nc(N)c2c(N)nc3c(c12)CC(=O)N3CC1CCCO1 (stereo unspecified)	–	·	–	–	–	–
C[C@H](NC(=O)c1ccc(Cl)cc1)C(=O)OCn1nnc2ccccc2c1=O	–	·	–	·	–	–
Cc1ccccc1OCc1n(CC(=O)OC2CC(C)CCC2C(C)C)c2ccccc2[n+]1C (stereo unspecified)	114	62	–	65	–	–
O=[N+]([O-])c1ccc(N/N=C2/CCCCC2c2ccccn2)cc1 (stereo unspecified)	·	74	·	–	·	·
Cc1ccc(C=Nc2ccccc2C(N)=O)o1	–	–	–	–	–	–
CC1CC(C)CN(c2ncc3c(n2)CC(c2ccccc2)CC3=O)C1 (stereo unspecified)	–	71.5	–	–	–	·
CCOc1cc(S(=O)(=O)Nc2ccccc2CC)ccc1Cl	–	69	–	–	–	–
CCc1ccc(NC(=O)CSc2ccc(-c3ccccn3)nn2)cc1	86	·	–	?	–	–
CCCCN(C)Cc1c(C)[nH]c2c(Cl)cccc2c1=O	·	–	·	60	–	–
CCc1cccc(CC)c1NC(=S)NCCc1c(C)[nH]c2ccc(C)cc12	–	78	–	?	–	–
O=S(=O)(Cc1ccccc1)c1cnc2ccccc2n1	–	–	–	–	–	–
Oc1ccc(Cl)cc1CNc1cccc2cccnc12	–	·	–	–	–	–
C/C(Cn1cnc([N+](=O)[O-])n1)=N/NC(=O)COc1ccccc1Cl	–	–	–	56	–	–
COc1cc(CCN2C(=O)c3cccc4cccc(c34)C2=O)c(S(=O)(=O)NCCO)cc1OC	–	–	–	–	–	–
SMILES	Beta apoptosis	WT yeast gro inh	CSC inhib	T cruzi inh	Efflux pump inh	SUMO Mot1 rescue
N#C/C(=C(/O)COc1ccc(Cl)cc1)c1nc2ccccc2s1	–	–	99	–	–	–
COC(=O)c1ccccc1NC(=O)CCCn1nc([N+](=O)[O-])c(Br)c1C	–	–	–	–	–	–
O=C(O)C(Cc1ccccc1)N1C(=O)c2c(Cl)c(Cl)c(Cl)c(Cl)c2C1=O (stereo unspecified)	·	·	–	–	–	–
N/C(CC(=O)NC1CCCCC1)=N\OCC(=O)Nc1ccc(Cl)c(Cl)c1	–	·	–	–	–	–
Cc1ccc2c(c1)C(=O)N1[C@H]3c4cc(Br)ccc4OC[C@@H]3[C@H](c3ccccc3)[C@]1(C)C(=O)N2	–	·	–	·	–	–
COc1ccc(Cl)cc1NC(=O)CC1S/C(=N/N=C2CCCCCC2)NC1=O (stereo unspecified)	–	·	–	–	–	–
Cc1ccc(NC(=S)NCc2ccco2)c(C)c1	–	·	–	–	–	–
O=[N+]([O-])c1ccc(N/N=C/c2ccc[nH]2)cc1	–	–	88	·	–	–
O=C(Nc1ccc(Br)cc1)c1cccn1-c1ncc(C(F)(F)F)cc1Cl	–	78	–	–	–	–
NS(=O)(=O)c1ccc(CNC(=O)c2scc3c2CCCC3)cc1	–	–	–	–	–	–
Cc1cc(C)cc(OCC(=O)OCC(=O)NC2CCCCCCC2)c1	–	·	–	–	–	–
CCCCCCSc1cc(-c2nc3cnccn3c2NCc2ccccc2)ccc1OC	–	·	·	–	0.8	–
Cc1cc(C)cc(NC(=S)NCCN(C2CCCCC2)C2CCCC2)c1	–	–	–	–	–	430.2
CCOc1cc(/C=C2\CCC/C(=C\c3cc(Cl)c(O)c(OCC)c3)C2=O)cc(Cl)c1O	75	–	–	–	–	–
O=C(NC(Nc1cc(C(F)(F)F)ccc1Cl)C(=O)c1ccccc1)c1ccccc1 (stereo unspecified)	–	–	–	58	–	–
O=c1[nH]c(Sc2ccc([N+](=O)[O-])cc2[N+](=O)[O-])nc2ccccc12	–	·	–	61	–	–
Clc1ccc(-c2nc(N3CCCCC3)nc3ccccc23)cc1	–	59	–	–	–	–
COCCN1CCN(Cc2cn[nH]c2-c2cc3ccccc3o2)CC1	–	–	–	–	–	–
Cc1ccc2nc(-c3ccccc3)cc(C(=O)N3CCc4ccccc4C3)c2c1	–	–	–	–	–	–
COc1cc(OC)c(NC(=O)CNC(=O)Cn2ccc3ccccc3c2=O)cc1Cl	–	·	–	–	–	–
COc1ccc(S(=O)(=O)Nc2ccc(S(=O)(=O)Nc3nc(C)cc(C)n3)cc2)cc1OC	–	–	–	–	–	–
Oc1ccccc1C1OCC2(CO1)COC(c1ccccc1O)OC2 (stereo unspecified)	–	–	–	–	–	–
COc1ccc(C2OC(=O)CC2C(=O)NCc2ccccc2Cl)cc1OC (stereo unspecified)	–	–	–	–	–	–
Cc1ccccc1-c1cc(C(=O)NCc2ccc3c(c2)OCO3)n(CC2CC(c3cccnc3)=NO2)n1 (stereo unspecified)	–	·	–	·	–	–
COc1cc(CNn2c(C)n[nH]c2=S)cc(Cl)c1OCc1ccccc1	–	–	–	–	–	–
Cc1cccc(-c2oc3ccccc3c2C#CCCCCO)c1	–	·	101	–	–	–
O=C(CN1CCCC1)NN=C(c1ccccc1)c1ccccc1	–	–	–	–	–	392
C=CCNC(=S)N/N=C/c1ccc(-c2ccc(OC)cc2)o1	–	–	–	91.3	–	–
COC(=O)CN(c1nc(C)c(Br)c(OC)n1)S(=O)(=O)c1ccccc1	·	·	–	–	–	–

Screening results (PubChem BioAssay)
